Test results: ChEMBL document CHEMBL3593164, “Rational Design and Synthesis of Thioridazine Analogues as Enhancers of the Antituberculosis Therapy” (J Med Chem, 2015)

Columns and labels:
[1] = system: Mycobacterium tuberculosis; assay: Inhibition of multidrug resistance efflux pump in Mycobacterium tuberculosis H37Rv assessed as ofloxacin MIC at 8 ug/ml after 7 days by two-dimensional broth microdilution checkerboard assay; settings: 168 h
[2] = system: Mycobacterium tuberculosis; assay: Inhibition of multidrug resistance efflux pump in Mycobacterium tuberculosis H37Rv assessed as rifampin MIC at 4 ug/ml after 7 days by two-dimensional broth microdilution checkerboard assay; settings: 168 h
[3] = system: Mycobacterium tuberculosis; assay: Inhibition of multidrug resistance efflux pump in Mycobacterium tuberculosis H37Rv assessed as amikacin MIC at 64 ug/ml after 7 days by two-dimensional broth microdilution checkerboard assay; settings: 168 h
[4] = system: Mycobacterium tuberculosis; assay: Inhibition of multidrug resistance efflux pump in Mycobacterium tuberculosis H37Rv assessed as ofloxacin MIC at 4 ug/ml after 7 days by two-dimensional broth microdilution checkerboard assay; settings: 168 h
[5] = system: Mycobacterium tuberculosis; assay: Inhibition of multidrug resistance efflux pump in Mycobacterium tuberculosis H37Rv assessed as isoniazid MIC at 64 ug/ml after 7 days by two-dimensional broth microdilution checkerboard assay; settings: 168 h
[6] = system: Mycobacterium tuberculosis; assay: Inhibition of multidrug resistance efflux pump in Mycobacterium tuberculosis H37Rv assessed as ethidium bromide MIC at 8 ug/ml after 7 days by two-dimensional broth microdilution checkerboard assay; settings: 168 h
[7] = system: Mycobacterium tuberculosis; assay: Inhibition of multidrug resistance efflux pump in Mycobacterium tuberculosis H37Rv assessed as amikacin MIC at 128 ug/ml after 7 days by two-dimensional broth microdilution checkerboard assay; settings: 168 h
[8] = system: Mycobacterium tuberculosis; assay: Inhibition of multidrug resistance efflux pump in Mycobacterium tuberculosis H37Rv assessed as ofloxacin MIC at 16 ug/ml after 7 days by two-dimensional broth microdilution checkerboard assay; settings: 168 h
[9] = system: Mycobacterium tuberculosis; assay: Inhibition of multidrug resistance efflux pump in Mycobacterium tuberculosis H37Rv using ethidium bromide as substrate assessed as relative final fluorescence at 1/2 MIC by real-time fluorometry
[10] = system: Mycobacterium tuberculosis; assay: Inhibition of multidrug resistance efflux pump in Mycobacterium tuberculosis H37Rv assessed as isoniazid MIC at 4 ug/ml after 7 days by two-dimensional broth microdilution checkerboard assay; settings: 168 h
[11] = system: Mycobacterium tuberculosis; assay: Inhibition of multidrug resistance efflux pump in Mycobacterium tuberculosis H37Rv assessed as isoniazid MIC at 8 ug/ml after 7 days by two-dimensional broth microdilution checkerboard assay; settings: 168 h
[12] = system: Mycobacterium tuberculosis; assay: Inhibition of multidrug resistance efflux pump in Mycobacterium tuberculosis H37Rv assessed as amikacin MIC at 16 ug/ml after 7 days by two-dimensional broth microdilution checkerboard assay; settings: 168 h
[13] = system: Mycobacterium tuberculosis; assay: Inhibition of multidrug resistance efflux pump in Mycobacterium tuberculosis H37Rv assessed as reduction in rifampin MIC at 64 ug/ml after 7 days by two-dimensional broth microdilution checkerboard assay
[14] = system: Mycobacterium tuberculosis; assay: Inhibition of multidrug resistance efflux pump in Mycobacterium tuberculosis H37Rv assessed as ethidium bromide MIC at 256 ug/ml after 7 days by two-dimensional broth microdilution checkerboard assay; settings: 168 h
[15] = system: Mycobacterium tuberculosis; assay: Inhibition of multidrug resistance efflux pump in Mycobacterium tuberculosis H37Rv assessed as isoniazid MIC at 128 ug/ml after 7 days by two-dimensional broth microdilution checkerboard assay; settings: 168 h
[16] = system: Mycobacterium tuberculosis; assay: Inhibition of multidrug resistance efflux pump in Mycobacterium tuberculosis H37Rv assessed as rifampin MIC at 128 ug/ml after 7 days by two-dimensional broth microdilution checkerboard assay; settings: 168 h
[17] = system: Mycobacterium tuberculosis; assay: Inhibition of multidrug resistance efflux pump in Mycobacterium tuberculosis H37Rv assessed as isoniazid MIC at 16 ug/ml after 7 days by two-dimensional broth microdilution checkerboard assay; settings: 168 h
[18] = system: Mycobacterium tuberculosis; assay: Inhibition of multidrug resistance efflux pump in Mycobacterium tuberculosis H37Rv assessed as rifampin MIC at 64 ug/ml after 7 days by two-dimensional broth microdilution checkerboard assay; settings: 168 h
[19] = system: Mycobacterium tuberculosis; assay: Inhibition of multidrug resistance efflux pump in Mycobacterium tuberculosis H37Rv assessed as reduction in rifampin MIC at 256 ug/ml after 7 days by two-dimensional broth microdilution checkerboard assay
Summary of the method: (§1)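 M. tuberculosis H37Rv two-dimensional broth microdilution checkerboard. MICs of INH, RIF, AMK, OFX or EtBr were determined without and with graded sub-inhibitory compound concentrations, starting at ½ MIC. Where MIC was undeterminable, the highest concentration still permitting growth was taken as ½ MIC. FIC = MIC of antibacterial in combination / MIC alone. FIC ≤0.25 was scored as synergism and ≥2 as antagonism.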

[20] = system: Mycobacterium tuberculosis; assay: Inhibition of multidrug resistance efflux pump in Mycobacterium tuberculosis H37Rv assessed as rifampin MIC at 16 ug/ml after 7 days by two-dimensional broth microdilution checkerboard assay; settings: 168 h
[21] = system: Mycobacterium tuberculosis H37Rv; assay: Ratio of thioridazine to compound for Inhibition of multidrug resistance efflux pump in Mycobacterium tuberculosis H37Rv using ethidium bromide as substrate assessed as relative final fluorescence at 1/2 MIC by real-time fluorometry
Summary of the method: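 H37Rv cells were loaded with EtBr at 0.5 µg/mL with test compound at ½ MIC. Where the MIC exceeded the testable range, the last determinable concentration was taken as ½ MIC. EtBr retention was followed by real-time fluorometry and expressed as relative final fluorescence (RFF), with verapamil and thioridazine as controls.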

[22] = system: Mycobacterium tuberculosis; assay: Inhibition of multidrug resistance efflux pump in Mycobacterium tuberculosis H37Rv assessed as rifampin MIC at 256 ug/ml after 7 days by two-dimensional broth microdilution checkerboard assay; settings: 168 h; summary of the method: as §1
[23] = system: Mycobacterium tuberculosis; assay: Inhibition of multidrug resistance efflux pump in Mycobacterium tuberculosis H37Rv assessed as amikacin MIC at 4 ug/ml after 7 days by two-dimensional broth microdilution checkerboard assay; settings: 168 h
[24] = system: Mycobacterium tuberculosis; assay: Inhibition of multidrug resistance efflux pump in Mycobacterium tuberculosis H37Rv assessed as ofloxacin MIC at 128 ug/ml after 7 days by two-dimensional broth microdilution checkerboard assay; settings: 168 h
[25] = system: Mycobacterium tuberculosis; assay: Inhibition of multidrug resistance efflux pump in Mycobacterium tuberculosis H37Rv assessed as amikacin MIC at 32 ug/ml after 7 days by two-dimensional broth microdilution checkerboard assay; settings: 168 h
[26] = system: Mycobacterium tuberculosis; assay: Inhibition of multidrug resistance efflux pump in Mycobacterium tuberculosis H37Rv assessed as ofloxacin MIC at 64 ug/ml after 7 days by two-dimensional broth microdilution checkerboard assay; settings: 168 h
[27] = system: Mycobacterium tuberculosis; assay: Inhibition of multidrug resistance efflux pump in Mycobacterium tuberculosis H37Rv assessed as isoniazid MIC at 32 ug/ml after 7 days by two-dimensional broth microdilution checkerboard assay; settings: 168 h
[28] = system: Mycobacterium tuberculosis; assay: Inhibition of multidrug resistance efflux pump in Mycobacterium tuberculosis H37Rv assessed as ethidium bromide MIC at 64 ug/ml after 7 days by two-dimensional broth microdilution checkerboard assay; settings: 168 h
[29] = system: Mycobacterium tuberculosis; assay: Inhibition of multidrug resistance efflux pump in Mycobacterium tuberculosis H37Rv assessed as ethidium bromide MIC at 16 ug/ml after 7 days by two-dimensional broth microdilution checkerboard assay; settings: 168 h
[30] = system: Mycobacterium tuberculosis; assay: Inhibition of multidrug resistance efflux pump in Mycobacterium tuberculosis H37Rv assessed as ofloxacin MIC at 256 ug/ml after 7 days by two-dimensional broth microdilution checkerboard assay; settings: 168 h; summary of the method: as §1
[31] = system: Mycobacterium tuberculosis; assay: Inhibition of multidrug resistance efflux pump in Mycobacterium tuberculosis H37Rv assessed as amikacin MIC at 256 ug/ml after 7 days by two-dimensional broth microdilution checkerboard assay; settings: 168 h; summary of the method: as §1
[32] = system: Mycobacterium tuberculosis; assay: Inhibition of multidrug resistance efflux pump in Mycobacterium tuberculosis H37Rv assessed as rifampin MIC at 8 ug/ml after 7 days by two-dimensional broth microdilution checkerboard assay; settings: 168 h

| SMILES | MIC [1] | MIC [2] | MIC [3] | MIC [4] | MIC [5] | MIC [6] | MIC [8] | RFU [9] | MIC [10] | MIC [11] | MIC [12] | MIC [17] | MIC [18] | MIC [20] | MIC [23] | MIC [25] | MIC [26] | MIC [27] | MIC [28] | MIC [29] | other results |
| --- | --- | --- | --- | --- | --- | --- | --- | --- | --- | --- | --- | --- | --- | --- | --- | --- | --- | --- | --- | --- | --- |
| COc1ccc(N(CCC2CCCCN2C)C(C)C)cc1OC (racemic) | 2 µg/mL | 0.25 µg/mL | 2 µg/mL | 2 µg/mL | 100 ng/mL | 12.5 µg/mL | 2 µg/mL | 0.84 | 0.1 µg/mL | 0.1 µg/mL | 2 µg/mL | 0.1 µg/mL | 0.25 µg/mL | 0.25 µg/mL | 2 µg/mL | 2 µg/mL | 2 µg/mL | 0.1 µg/mL | 12.5 µg/mL | 12.5 µg/mL | MIC [7]: 2 µg/mL; fold change (FC) [13]: 4; MIC [14]: 12.5 µg/mL; MIC [15]: 0.1 µg/mL; MIC [16]: 0.25 µg/mL; fold change (FC) [19]: 164; Ratio IC50 [21]: 2; MIC [22]: < 0.0156 µg/mL; MIC [24]: 2 µg/mL; MIC [30]: 1 µg/mL; MIC [31]: 2 µg/mL; MIC [32]: 0.25 µg/mL |
| CN1CCCCC1CCn1c2ccccc2c2ccccc21 (racemic) | 1 µg/mL | 1 µg/mL | < 0.0156 µg/mL | 1 µg/mL | < 0.078 ng/mL | 12.5 µg/mL | 1 µg/mL | 0.33 | 0.1 µg/mL | 0.1 µg/mL | 1 µg/mL | 0.1 µg/mL | < 0.0156 µg/mL | 0.5 µg/mL | 1 µg/mL | 0.625 µg/mL | < 0.0156 µg/mL | 0.05 µg/mL | < 0.195 µg/mL | 6.25 µg/mL | fold change (FC) [13]: >64; MIC [32]: 0.5 µg/mL |
| CN1CCCCC1CCn1ccc2ccc(Br)cc21 (racemic) | 1 µg/mL | 0.5 µg/mL | > 0.0156 µg/mL | 1 µg/mL | 50 ng/mL | 12.5 µg/mL | 1 µg/mL | 1.22 | 0.1 µg/mL | 0.1 µg/mL | 1 µg/mL | 0.1 µg/mL | < 0.0156 µg/mL | 0.0625 µg/mL | 1 µg/mL | 1 µg/mL | < 0.0156 µg/mL | 0.1 µg/mL | 1.56 µg/mL | 12.5 µg/mL | MIC [7]: < 0.0156 µg/mL; fold change (FC) [13]: >164; MIC [14]: < 0.195 µg/mL; MIC [15]: < 0.0015 µg/mL; MIC [16]: < 0.0156 µg/mL; fold change (FC) [19]: >164; Ratio IC50 [21]: 2; MIC [22]: < 0.0156 µg/mL; MIC [24]: < 0.0156 µg/mL; MIC [30]: < 0.0156 µg/mL; MIC [31]: < 0.0156 µg/mL; MIC [32]: 0.25 µg/mL |
| CN1CCCCC1CCn1cnc2ccccc21 (racemic) | 1 µg/mL | 0.5 µg/mL | 1 µg/mL | 1 µg/mL | 100 ng/mL | 12.5 µg/mL | 1 µg/mL | 1 | 0.1 µg/mL | 0.1 µg/mL | 1 µg/mL | 0.1 µg/mL | 0.5 µg/mL | 0.5 µg/mL | 1 µg/mL | 1 µg/mL | 1 µg/mL | 0.1 µg/mL | 12.5 µg/mL | 12.5 µg/mL | MIC [7]: 1 µg/mL; MIC [14]: < 0.195 µg/mL; MIC [15]: 0.1 µg/mL; MIC [16]: 0.5 µg/mL; fold change (FC) [19]: >64; Ratio IC50 [21]: 2; MIC [22]: < 0.0156 µg/mL; MIC [24]: 1 µg/mL; MIC [30]: < 0.0156 µg/mL; MIC [31]: < 0.0156 µg/mL; MIC [32]: 0.5 µg/mL |
| CSc1ccc2c(c1)N(CCC1CCCCN1C)c1ccccc1S2 (stereo not drawn) [THIORIDAZINE] |  |  |  |  |  |  |  | 0.27 |  |  |  |  |  |  |  |  |  |  |  |  |  |
